Assay [1] concerns Ramos. Description: Potency index, ratio of ibrutinib IC50 to compound IC50 for antiproliferative activity against human Ramos cells. Type of assay: functional.
Assay [2] concerns the target Tyrosine-protein kinase BTK (Homo sapiens, UniProt Q06187). Description: Inhibition of human recombinant full length N-terminal His tagged BTK expressed in baculovirus infected Sf9 cells using poly (Glu,Tyr) 4:1 as substrate measured after 60 mins in presence of ATP by ADP-Glo kinase assay.
Assay [3] concerns Ramos. Description: Antiproliferative activity against human Ramos cells at 40 uM measured after 72 hrs by CCK-8 assay relative to control. Type of assay: functional. To be noted: for inhibition at 40 µM: Homo sapiens, Ramos, 72 h. The method, boiled down:
(§1)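 Ramos or Raji cells in RPMI-1640 with 10% FBS and 1% penicillin-streptomycin at 37 °C, 5% CO2. Seeded at 2000–3000 cells/well one day before compound addition. Exposure 72 h, then CCK-8 with absorbance at 450 nm. […] Single-point inhibition at 40 µM reported as mean ± standard deviation.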

Assay [4] concerns Ramos. The experiment in a line: Antiproliferative activity against human Ramos cells measured after 72 hrs by CCK-8 assay. It counts as functional, cell-based. The method, boiled down:
as §1

For assay [5], the system named is Raji. The experiment in a line: Antiproliferative activity against human Raji cells at 40 uM measured after 72 hrs by CCK-8 assay relative to control. To be noted: for inhibition at 40 µM: Homo sapiens, Raji, 72 h. Type of assay: functional. The method, boiled down: as §1
For assay [6], the system named is Raji. The experiment in a line: Antiproliferative activity against human Raji cells measured after 72 hrs by CCK-8 assay. Type of assay: functional, cell-based. An outline of the steps:
as §1

Assay [7] has as its system Raji. Description: Potency index, ratio of ibrutinib IC50 to compound IC50 for antiproliferative activity against human Raji cells. It counts as functional.
For assay [8], the system named is Ramos. The experiment in a line: Induction of apoptosis in human Ramos cells assessed as viable cells at 5 uM measured after 15 mins by Annexin-V-APC staining-based flow cytometric analysis (reference value: 96.5 %). Type of assay: functional.
The subject of assay [9] is Ramos. The experiment in a line: Induction of apoptosis in human Ramos cells assessed as early apoptotic cells at 5 uM measured after 15 mins by Annexin-V-APC staining-based flow cytometric analysis (reference value: 0.14 %). It counts as functional.
In assay [10] the test system is Ramos. Description: Induction of apoptosis in human Ramos cells assessed as late apoptotic cells at 5 uM measured after 15 mins by Annexin-V-APC staining-based flow cytometric analysis (reference value: 1.85 %). It counts as functional.
The subject of assay [11] is Ramos. Description: Induction of apoptosis in human Ramos cells assessed as necrotic cells at 5 uM measured after 15 mins by Annexin-V-APC staining-based flow cytometric analysis (reference value: 1.50 %). Type of assay: functional.
Assay [12] has as its system Raji. Description: Induction of apoptosis in human Raji cells assessed as viable cells at 5 uM measured after 15 mins by Annexin-V-APC staining-based flow cytometric analysis (reference value: 97.5 %). It counts as functional.
Assay [13] has as its system Raji. The experiment in a line: Induction of apoptosis in human Raji cells assessed as early apoptotic cells at 5 uM measured after 15 mins by Annexin-V-APC staining-based flow cytometric analysis (reference value: 0.021 %). It counts as functional.
Assay [14] deals with Raji. The experiment in a line: Induction of apoptosis in human Raji cells assessed as late apoptotic cells at 5 uM measured after 15 mins by Annexin-V-APC staining-based flow cytometric analysis (reference value: 0.57 %). Type of assay: functional.
Assay [15] concerns Raji. Description: Induction of apoptosis in human Raji cells assessed as necrotic cells at 5 uM measured after 15 mins by Annexin-V-APC staining-based flow cytometric analysis (reference value: 1.87 %). Type of assay: functional.
Assay [16] deals with Ramos. Description: Cell cycle arrest in human Ramos cells assessed as accumulation at G0/G1 phase at 1 uM measured after 48 hrs by propidium iodide/RNase staining based flow cytometric analysis (reference value: 37.66 %). Type of assay: functional.
For assay [17], the system named is Ramos. The experiment in a line: Cell cycle arrest in human Ramos cells assessed as accumulation at S phase at 1 uM measured after 48 hrs by propidium iodide/RNase staining based flow cytometric analysis (reference value: 56.35 %). It counts as functional.
Assay [18] relates to Ramos. The experiment in a line: Cell cycle arrest in human Ramos cells assessed as accumulation at G2/M phase at 1 uM measured after 48 hrs by propidium iodide/RNase staining based flow cytometric analysis (reference value: 5.98 %). It counts as functional.
For assay [19], the system named is Raji. The experiment in a line: Cell cycle arrest in human Raji cells assessed as accumulation at G0/G1 phase at 1 uM measured after 48 hrs by propidium iodide/RNase staining based flow cytometric analysis (reference value: 48.68 %). Type of assay: functional.
For assay [20], the system named is Raji. The experiment in a line: Cell cycle arrest in human Raji cells assessed as accumulation at S phase at 1 uM measured after 48 hrs by propidium iodide/RNase staining based flow cytometric analysis (reference value: 33.18 %). It counts as functional.
Assay [21] has as its system Raji. The experiment in a line: Cell cycle arrest in human Raji cells assessed as accumulation at G2/M phase at 1 uM measured after 48 hrs by propidium iodide/RNase staining based flow cytometric analysis (reference value: 18.14 %). It counts as functional.

SMILES strings stand for the structures.

The results in this text go back to ChEMBL document CHEMBL4359830, “Discovery and structure-activity relationship of novel diphenylthiazole derivatives as BTK inhibitor with potent activity against B cell lymphoma cell lines” (Eur J Med Chem, 2019).

Tyrosine-protein kinase BTK, sequence (Q06187 whole entry): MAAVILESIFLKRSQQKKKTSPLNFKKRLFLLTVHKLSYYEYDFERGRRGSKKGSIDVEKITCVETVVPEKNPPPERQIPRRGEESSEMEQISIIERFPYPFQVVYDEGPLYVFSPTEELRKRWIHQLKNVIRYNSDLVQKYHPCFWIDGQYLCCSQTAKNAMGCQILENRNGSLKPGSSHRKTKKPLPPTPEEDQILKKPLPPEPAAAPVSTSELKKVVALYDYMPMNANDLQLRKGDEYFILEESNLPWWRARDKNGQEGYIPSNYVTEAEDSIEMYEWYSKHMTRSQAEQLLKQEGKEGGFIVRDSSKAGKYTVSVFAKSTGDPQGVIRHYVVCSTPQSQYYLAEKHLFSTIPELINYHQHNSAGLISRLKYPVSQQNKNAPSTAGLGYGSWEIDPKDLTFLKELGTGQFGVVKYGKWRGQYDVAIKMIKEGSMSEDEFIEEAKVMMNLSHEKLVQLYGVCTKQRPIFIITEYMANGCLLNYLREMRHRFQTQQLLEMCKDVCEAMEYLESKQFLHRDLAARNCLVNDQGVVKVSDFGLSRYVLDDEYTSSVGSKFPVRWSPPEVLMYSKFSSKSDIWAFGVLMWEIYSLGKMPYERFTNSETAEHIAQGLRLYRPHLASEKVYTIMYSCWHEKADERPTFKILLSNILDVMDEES

Turning to `CN1CCN(c2ccc(Nc3nc(-c4cccc(NC(=O)c5ccccc5F)c4)sc3C(N)=O)cc2)CC1`, the “Ratio IC50” value in the assay on Ramos [1] worked out at 10. For the same compound, the figures for the IC50 (in [2]; with Ramos [4]; in the assay with Raji [6]) were 2.67 µM, 1.36 µM and 3.27 µM, respectively. For the same compound, the inhibition at 40 µM with Ramos [3] was 95.5%; in the assay with Raji [5] it was 97.3%.
Regarding `O=C(Nc1cccc(-c2nc(Nc3ccc(N4CCOCC4)cc3)c(C(=O)O)s2)c1)c1ccc(F)cc1`, the “Ratio IC50” value with Raji [7] stood at 13. Moreover, the IC50 in assay [2] came out at 1.12 µM; in the assay on Ramos [4] it was 3.51 µM; with Raji [6] it was 1.2 µM. Also, the inhibition at 40 µM is 90.5% in the assay with Ramos [3] and 96.4% in the assay with Raji [5].
In the case of `CN1CCN(c2ccc(Nc3nc(-c4cccc(NC(=O)c5ccc(F)cc5)c4)sc3C(N)=O)cc2)CC1`, the “Ratio IC50” value in the assay with Ramos [1] came to 10. In addition, the IC50 in assay [2] stood at 0.862 µM; with Ramos [4] it was 1.42 µM; with Raji [6] it was 2.82 µM. The inhibition at 40 µM is 95.9% in the assay with Ramos [3] and 95.3% in the assay on Raji [5].
On to `C=CC(=O)N1CCC[C@@H](n2nc(-c3ccc(Oc4ccccc4)cc3)c3c(N)ncnc32)C1` [IBRUTINIB], for which the entries for the “inhibition (INH)” value with Ramos [3] and with Raji [5] were 81.2% and 76.23%, respectively. Moreover, the figures for the IC50 in the assay with Ramos [4] and in the assay with Raji [6] were 14.7 µM and 16 µM, respectively. For the same compound, the Activity amounted to 89.1% with Ramos [8]; 0.13% in the assay with Ramos [9]; 5.88% in the assay on Ramos [10]; 4.92% in the assay on Ramos [11]; 94.8% in the assay with Raji [12]; 0.01% in the assay on Raji [13]. Besides, the Activity with Raji [14] was 1.14%; in the assay with Raji [15], 4.01%; in the assay with Ramos [16], 68.45%; in the assay on Ramos [17], 28.73%; in the assay on Ramos [18] it was 2.81%; in the assay with Raji [19] it was 70.42%. Moreover, the figures for the Activity with Raji [20] and with Raji [21] were 14.66% and 14.92%, respectively.
For the compound `CN1CCN(c2ccc(Nc3nc(-c4cccc(NC(=O)c5ccc(C(F)(F)F)cc5)c4)sc3C(N)=O)cc2)CC1`, the IC50 in assay [2] stood at 0.206 µM; in the assay on Ramos [4], 1.58 µM; in the assay with Raji [6], 3.21 µM. The inhibition at 40 µM in the assay with Ramos [3] stood at 97.8%; in the assay with Raji [5], 91.8%.
For the compound `CN1CCN(c2ccc(Nc3nc(-c4cccc(NC(=O)c5ccc(Cl)cc5)c4)sc3C(=O)O)cc2)CC1`, the IC50 in assay [2] was determined as 0.134 µM; with Ramos [4], 23.3 µM; in the assay with Raji [6], 7.02 µM. Also, the inhibition at 40 µM in the assay on Ramos [3] is 71.6%; in the assay with Raji [5], 90.9%.
Regarding `CN1CCN(c2ccc(Nc3nc(-c4cccc(NC(=O)c5cccc(F)c5)c4)sc3C(=O)O)cc2)CC1`, the IC50 in assay [2] was 27.8 µM; with Ramos [4] it was 14 µM; in the assay on Raji [6], 35.1 µM. For the same compound, the inhibition at 40 µM in the assay on Ramos [3] came out at 82.7%; with Raji [5], 76.3%.
As for `CN1CCN(c2ccc(Nc3nc(-c4cccc(NC(=O)c5ccc(Cl)cc5)c4)sc3C(N)=O)cc2)CC1`, the “Ratio IC50” value in the assay on Ramos [1] is reported as 10. Moreover, the IC50 in [2] came to 0.614 µM; in the assay with Ramos [4], 1.36 µM; in the assay with Raji [6] it was 5.7 µM. The inhibition at 40 µM with Ramos [3] was found to be 99%; in the assay with Raji [5], 92.6%.
